Measured values: ChEMBL document CHEMBL1121584, “Soft drugs. 3. A new class of anticholinergic agents” (J Med Chem, 1980)

Experiments:
Assay type in all cases: functional
Felis catus [1] = species: Felis catus; experiment: acetylcholine antagonist effect of compound on cat blood pressure at concentration 5.7*10e-7 in 10 min
In short: (§1)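 Adult cats under ip α-chloralose (80 mg/kg) plus pentobarbitone (6 mg/kg), bilaterally vagotomized and artificially respired. Carotid blood pressure was recorded. An iv acetylcholine dose giving 70–80% of maximal vasodepressor response was used. After iv test drug, acetylcholine responses were checked at 1 min and then every 2–3 min and expressed as % of control. Doses were given in mol/kg, escalating after recovery.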

Felis catus [2] = species: Felis catus; experiment: acetylcholine antagonist effect of compound on cat blood pressure at concentration 5.7*10e-7 in 13 min; in short: as §1
Felis catus [3] = species: Felis catus; experiment: acetylcholine antagonist effect of compound on cat blood pressure at concentration 5.7*10e-7 in 17 min; in short: as §1
Felis catus [4] = species: Felis catus; experiment: acetylcholine antagonist effect of compound on cat blood pressure at concentration 5.7*10e-7 in 1 min; in short: as §1
Felis catus [5] = species: Felis catus; experiment: acetylcholine antagonist effect of compound on cat blood pressure at concentration 5.7*10e-7 in 21 min; in short: as §1
Felis catus [6] = species: Felis catus; experiment: acetylcholine antagonist effect of compound on cat blood pressure at concentration 5.7*10e-7 in 25 min; in short: as §1
Felis catus [7] = species: Felis catus; experiment: acetylcholine antagonist effect of compound on cat blood pressure at concentration 5.7*10e-7 in 29 min; in short: as §1
Felis catus [8] = species: Felis catus; experiment: acetylcholine antagonist effect of compound on cat blood pressure at concentration 5.7*10e-7 in 6 min; in short: as §1
Felis catus [9] = experiment: acetylcholine antagonist effect of compound on cat blood pressure at concentration 5.7*10e-8 mol/kg in 1 min; in short: as §1
Felis catus [10] = species: Felis catus; experiment: acetylcholine antagonist effect of compound on cat blood pressure at concentration 5.7*10e-8 in 3 min; in short: as §1
Felis catus [11] = species: Felis catus; experiment: acetylcholine antagonist effect of compound on cat blood pressure at concentration 5.7*10e-8 in 4 min
In short: (§2)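 Adult cats anesthetized ip with α-chloralose (80 mg/kg) plus sodium pentobarbitone (6 mg/kg), bilaterally vagotomized, artificially respired. Carotid arterial pressure recorded. Drugs given iv via brachial vein. Acetylcholine dose giving 70-80% of maximal vasodepressor response used throughout. Test drug injected, acetylcholine response checked 1 min later, then every ~2-3 min. Value is % of control vasodepressor response to acetylcholine.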

Felis catus [12] = species: Felis catus; experiment: acetylcholine antagonist effect of compound on cat blood pressure at concentration 5.7*10e-8 in 5 min; in short: as §2
Felis catus [13] = species: Felis catus; experiment: acetylcholine antagonist effect of compound on cat blood pressure at concentration 5.7*10e-8 in 9 min; in short: as §2
Felis catus [14] = species: Felis catus; experiment: acetylcholine antagonist effect of compound on cat blood pressure at concentration 5.7*10e-7 in 4 min; in short: as §1

`C[N+]1(COC(=O)C(c2ccccc2)C2CCCC2)CCOCC1.[Cl-]` (centres undefined) gave a Response (Felis catus [1]) of 23%, a Response (Felis catus [2]) of 50% and a Response (Felis catus [3]) of 59%. It also gave a Response (Felis catus [4]) of 0%, a Response (Felis catus [5]) of 73% and a Response (Felis catus [6]) of 82%. The Response (Felis catus [7]) was 100%, the Response (Felis catus [8]) was 0% and the Response (Felis catus [9]) was 0%. For the same molecule, the Response (Felis catus [10]) was 45%, the Response (Felis catus [11]) was 82% and the Response (Felis catus [12]) was 90%. The Response (Felis catus [13]) was 100% and the Response (Felis catus [14]) was 0%.
